CSC inhib: blocks cancer stem cells | cancer stem cell-like cells viability, luminescence | inhibition, % at 7.5 µM | hit rate 1.1% among 300,000; in the data active means inhibition above about 75%; inconclusive means no clear call, values can overlap the other calls; tested in HMLE shEcad cells
Calb FLC: C. albicans growth modulation with fluconazole; C. albicans CaCi-2 (fluconazole-resistant clinical isolate) + fluconazole, Alamar Blue growth, 48 h; growth inhibition, % (concentration not given with the values); hit rate 0.57% among 300,000;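 active means growth inhibition above about 58% in most replicates, limit read from the data, passing the limit was not always enough; inconclusive means exactly half the replicates above a set limit; inactive means most replicates below a set limit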;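 further: all wells also contain fluconazole at 8 µg/ml as a sub-toxic cotreatment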
Beta apoptosis: blocks beta cell apoptosis | INS-1E cytokine-induced death, ATP luminescence, 48 h; percent of positive-control rescue, neutral wells zero | protection from apoptosis, % (no concentration beside the values) | hit rate 0.8% among 300,000 | AID 435005;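 active means Every replicate reaches about 75%, or at least half do and their mean reaches it too, limit read from the data; inconclusive means At least half of replicates reach the limit but their mean does not; inactive means Under half of replicates reach the limit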;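 further: higher means more ATP so stronger rescue from cytokine killing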
Mdm2 MdmX PPI: inhibitors of human Mdm2/MdmX interaction. hit rate 3% among 330,000. SaOS-2 split-luciferase Mdm2/MdmX complementation, luminescence. inhibition, % at 8 µM;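 active means inhibition of at least 50% at 8 µM in the primary screen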
Target sequence (O15151 whole entry, looked up): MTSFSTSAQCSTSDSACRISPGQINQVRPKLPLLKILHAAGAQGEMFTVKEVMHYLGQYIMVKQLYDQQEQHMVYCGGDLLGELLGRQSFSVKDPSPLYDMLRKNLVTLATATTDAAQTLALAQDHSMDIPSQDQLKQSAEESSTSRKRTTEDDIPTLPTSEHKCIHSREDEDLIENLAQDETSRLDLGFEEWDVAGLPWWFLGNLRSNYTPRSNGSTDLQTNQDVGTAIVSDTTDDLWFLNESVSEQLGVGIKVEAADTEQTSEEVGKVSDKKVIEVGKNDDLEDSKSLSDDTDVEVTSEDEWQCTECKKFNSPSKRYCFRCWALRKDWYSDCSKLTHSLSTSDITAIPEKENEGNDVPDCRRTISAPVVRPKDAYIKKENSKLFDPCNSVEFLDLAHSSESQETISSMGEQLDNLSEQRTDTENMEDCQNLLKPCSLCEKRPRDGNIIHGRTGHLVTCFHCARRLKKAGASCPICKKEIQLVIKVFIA
Target sequence (Q00987 whole entry, looked up): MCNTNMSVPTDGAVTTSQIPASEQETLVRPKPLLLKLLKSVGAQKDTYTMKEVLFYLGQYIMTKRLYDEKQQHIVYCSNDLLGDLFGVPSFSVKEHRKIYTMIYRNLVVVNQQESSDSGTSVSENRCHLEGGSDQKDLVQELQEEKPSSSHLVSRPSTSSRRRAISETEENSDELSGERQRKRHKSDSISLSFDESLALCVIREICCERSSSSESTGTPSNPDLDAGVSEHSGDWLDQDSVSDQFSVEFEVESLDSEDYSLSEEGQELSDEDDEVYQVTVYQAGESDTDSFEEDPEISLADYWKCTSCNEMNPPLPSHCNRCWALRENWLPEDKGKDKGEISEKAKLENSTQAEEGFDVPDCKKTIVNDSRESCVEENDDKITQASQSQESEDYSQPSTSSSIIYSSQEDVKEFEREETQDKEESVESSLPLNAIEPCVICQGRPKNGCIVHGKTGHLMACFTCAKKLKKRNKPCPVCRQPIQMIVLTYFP
T cruzi repl: T. cruzi replication inhibition; T. cruzi beta-gal in NIH3T3, luminescence, 90 h; inhibition, % (test concentration not listed); hit rate 1.4% among 300,000; AID 1885;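 active means mean inhibition across valid replicates above about 55%, limit read from the data; inconclusive means mean below that limit but half or more replicates reach it; inactive means mean below it, under half of replicates reach it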;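 further: signal also drops with host cell toxicity which is not excluded here; higher percent means less beta-gal luminescence so fewer parasites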
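System: mouse NIH/3T3 fibroblasts infected with β-gal-expressing T. cruzi Tulahuen C4 / Input: NIH/3T3 cells, 5,000 per well / Buffer or medium: Low-serum DMEM with 2% FBS / Probe or stimulus: 5000 reporter trypomastigotes per well / Schedule: ≥90 h infection period, 3 h prior cell attachment / Measured by: GalScreen luminescence, 60 min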
NLRP3 yeast inh: NALP3 inhibition in yeast. Yeast reconstituted NLRP3/ASC/caspase-1, beta-gal luminescence, 24 h. inhibition, % at 10 µM. AID 2825. hit rate 0.39% among 330,000;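 active means inhibition of 50% or more; inactive means inhibition below 50%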
Mdm2-MdmX conf: confirmation of human Mdm2/MdmX interaction inhibitors. hit rate 55% among 10,000. shares compounds with Mdm2 MdmX PPI. inhibition, % at 8 µM. Mdm2-MdmX binding, luminescent assay; in the data active means inhibition above about 40%
Full FLuc ctr: full-length luciferase inhibition in Mdm2/MdmX counter-screen; AID 504607; shares compounds with Mdm2 MdmX PPI; SaOS-2 full-length luciferase counterscreen, luminescence; inhibition, % at 8 µM; hit rate 77% among 6,200;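 active means mean inhibition at 8 µM reaching about 37%, which flags the compound as non-specific, limit read from the data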;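 further: p53-null SaOS-2 cells with luciferase driven by a doxycycline-inducible promoter; compound on cells about two nights before reading with doxycycline added after day one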
Numbers stand for hits; . = inactive; ? = inconclusive; / = no result shown. Shown are actives, neighbours in structure and some others; about 5.3% of the full set was active somewhere.

SMILES	CSC inhib	Calb FLC	Beta apoptosis	Mdm2 MdmX PPI	T cruzi repl	NLRP3 yeast inh	Mdm2-MdmX conf	Full FLuc ctr
CCC(OC(=O)c1nsc(Cl)c1Cl)C(=O)NCCc1ccccc1 (centres undefined)	.	.	.	.	.	.	/	/
Nc1nc2ccccc2n1CCOc1ccc(Br)cc1	.	.	.	.	.	.	/	/
Cc1ccc(S(=O)(=O)/C=C2\NC(=O)CS2)cc1	.	.	.	.	.	.	/	/
Cn1c(/C=C/c2ccccc2)nc2ccccc2c1=O	.	.	.	.	.	.	/	/
COc1ccc(-n2cccc2/C=C2\C(=N)N3N=C(c4ccco4)SC3=NC2=O)cc1	.	.	.	.	.	.	/	/
COc1ccccc1C(=O)Nc1ccc2c(c1)CCCN2C(=O)c1ccccc1	.	.	.	.	.	.	/	/
COC(=O)c1ccc(OCC2c3cc(OC)c(OC)cc3CCN2C(=O)c2ccco2)cc1 (centres undefined)	/	.	.	53	.	.	43	71
Nc1ccc(C(=O)N/N=C\c2cc(N=Nc3cccc4ccccc34)ccc2O)cc1	98.1	.	.	57.1	58.5	.	67.2	36.2
Cc1cc(C)c2nc(SCC(=O)N3CC(=O)Nc4ccccc43)c(C#N)cc2c1	.	.	.	69	.	.	71	112
COc1ccccc1C(=O)Nc1c(C(=O)N(CCN(C)C)Cc2ccco2)oc2ccccc12	.	.	.	62	.	.	.	/
O=C1NCN(c2ccccc2)C12CCN(CCCC(c1ccc(F)cc1)c1ccc(F)cc1)CC2	78.5	/	.	98.5	.	.	51.9	73.0
CCN(CC)c1nc(Nc2ccccc2)nc(Oc2ccc(=O)n(C)n2)n1	.	.	.	64	.	.	.	/
CCOC(=O)[C@@H](C)N(Cc1ccc(OC)cc1)S(=O)(=O)N(Cc1ccccc1)[C@H](C(=O)OC)C(C)C	.	/	.	.	/	.	/	/
COc1ccc(C(=O)COC(=O)CCN2C(=O)[C@@H]3[C@H](C2=O)[C@@H]2C[C@H]3C(Br)C2Br)cc1 (some centres undefined)	.	.	.	.	.	.	/	/
CN(C)CCCNc1cc(C(C)(C)C)nc2c(-c3ccc(Cl)cc3)cnn12	107	95	.	98	.	.	72	51
FC(F)(F)c1ccccc1CN1CCC(Cc2ccccc2)CC1	.	.	.	.	.	.	/	/
Cc1cccc(Nc2nnc(-c3ccc(N4CCOCC4)c([N+](=O)[O-])c3)c3ccccc23)c1	.	.	.	60	.	.	.	84
O=C(c1ccco1)N1CCN(C(c2coc3ccc(Cl)cc3c2=O)c2nnnn2C2CCCC2)CC1 (centres undefined)	.	.	.	50	.	.	.	/
O=C(Cn1c(NCCO)nc2ccccc21)c1ccc([N+](=O)[O-])cc1	.	/	.	.	.	.	/	/
O=C1c2ccccc2C(=O)c2c(Nc3ccc(CCO)cc3)ccc(O)c21	88.3	.	.	72.3	.	.	.	.
COc1ccc(-n2c(C)cc(C(=O)CCl)c2C)cc1	94.9	.	.	100.3	.	.	61.2	49.2
O=C(NCc1ccco1)/C(=C/c1cccc(C(F)(F)F)c1)c1nc2ccccc2[nH]1	/	.	/	83	.	.	84	38
OCCCNc1ncnc2scc(-c3ccc(Cl)cc3)c12	.	.	.	70.8	.	.	59.8	.
O=C(Nc1cccc(NC(=O)c2ccccc2Cl)c1)c1ccc([N+](=O)[O-])o1	.	79.5	96.1	60.6	.	.	58.0	42.4
COc1ccccc1NC(=O)NCCCCc1ccccc1	.	.	.	.	.	.	/	/
SMILES	CSC inhib	Calb FLC	Beta apoptosis	Mdm2 MdmX PPI	T cruzi repl	NLRP3 yeast inh	Mdm2-MdmX conf	Full FLuc ctr
CCOC(=O)c1c(-c2ccccc2)oc2ccc(O)c(CN3CCCC3)c12	.	.	/	.	.	.	/	/
Cc1ccccc1Nc1nnc(SCC(=O)NC(=O)Nc2ccc3c(c2)OCCO3)s1	.	.	.	.	.	.	/	/
CN1CCc2c(sc(NC(=O)c3ccc(S(=O)(=O)N4CCc5ccccc54)cc3)c2C(N)=O)C1	82.4	.	.	96.3	.	.	82.8	.
CCCCNc1c(-c2ccc(OC)c(SC(C)CC)c2)nc2ccc(Cl)cn12 (centres undefined)	.	/	.	.	/	.	/	/
CCn1nc(C)c(CN2CCC(C(=O)Nc3cccc(-c4cccc(Cl)c4)c3)CC2)c1C	.	.	.	80.4	.	.	40.4	62.0
CCN1CCc2c(sc(NC(=O)c3ccc(S(=O)(=O)N4CCCC4)cc3)c2C(=O)NC)C1	.	.	/	82.8	.	.	.	/
Cc1ccccc1-c1noc(CCC(=O)NCCc2ccccc2)n1	.	.	.	.	.	.	/	/
COc1ccc(C(C)=O)cc1CSc1nnc(-c2ccc(Cl)cc2)n1-c1ccccc1	.	.	.	63	.	.	49	.
CN(c1ccc(OCC(=O)Nc2nc3ccccc3s2)cc1)S(=O)(=O)c1ccccc1	.	.	.	.	.	.	/	/
CS(=O)(=O)/C(C#N)=C/c1c(-c2ccccc2)nc2n1CCS2	.	.	.	.	.	.	/	/
CCOc1cc(CNC2CCCC2)cc(Cl)c1OCc1ccccc1	/	.	.	52	.	.	.	/
O=C(CCCN1C(=O)/C(=C/c2cccs2)SC1=S)Nc1ccccn1	.	.	.	55.6	.	.	59.5	97.7
CCOc1ccc(CN2CCN(CC(O)Cn3c4ccccc4c4ccccc43)CC2)cc1 (centres undefined)	.	.	.	89	.	.	72	.
CCN1CCN(c2ncc(C(=O)Nc3cc(Cl)ccc3OC)c3ccccc23)CC1	.	.	.	54	.	.	.	/
CC(C)=CCc1cc([C@@H]2COc3c(ccc4c3C=CC(C)(C)O4)C2)c(O)cc1O	.	.	.	63.7	.	.	.	/
CCn1c2ccc(OC)cc2c2nc3ccccc3nc21	.	.	.	.	.	.	/	/
CCCCNc1cc(C)oc(=O)c1C(C)=O	.	.	.	.	.	.	/	/
CCc1ccc2[nH]c3nc(SCc4nnc(-c5ccccc5)o4)nnc3c2c1	.	.	.	56	.	.	.	/
CC(=O)NC(c1ccco1)c1cc(Cl)c2ccc(Cl)nc2c1O (centres undefined)	.	/	.	.	/	.	/	/
CC(C)c1ccc(NC(=S)Nc2ccc(OC(F)(F)F)cc2)cc1	/	.	.	.	.	.	/	/
Cc1ccnc(NC(=O)c2ccc(Cl)c(NC(=O)c3ccccc3C)c2)c1	.	.	.	.	.	.	/	/
C=CCn1c(=N)n(CC(=O)c2cccc([N+](=O)[O-])c2)c2ccccc21	.	.	.	.	.	.	/	/
Cc1ccccc1NC(=O)Nc1nnc(Cc2ccc([N+](=O)[O-])cc2)s1	/	.	.	67	.	.	.	/
Cc1ccc(C)c(Cn2c(C)nc3c(sc(=S)n3-c3ccccc3)c2=O)c1	.	.	.	60	.	.	.	/
